Measurements of several laboratories.
Compare with care: the assays were run in different laboratories.
Target: Cytochrome P450 2C8 (CYP2C8, Homo sapiens, UniProt P10632)
Read-out: enzyme activity
Action: inhibitor

Cc1ccc2nc(-c3ccccc3)c(CNc3ccc(F)cc3)n2c1 — IC50: 1000 nM
Cc1cc(C)c2c(c1)[C@@H](N(Cc1cc(C(F)(F)F)cc(C(F)(F)F)c1)c1nnn(C)n1)CCCN2C[C@H]1CC[C@H](C(=O)O)CC1 — Ki (human, liver microsomes; pH 7.4): 1300 nM
N#C[C@H](C[C@@H]1CCCNC1=O)NC(=O)[C@H](CC1CC1)NC(=O)c1cc2cccc(Cl)c2[nH]1 — IC50 (human, liver microsomes): 3900 nM
Ic1ccc(CSCn2ccnc2)cc1 — IC50 (30 min, pH 7.4): 566 nM
C=CC(=O)Nc1cc(Nc2nccc(Nc3cc(Cl)c(F)cc3C(C)(C)O)n2)c(OC)cc1N1CC[C@@H](N(C)C)C1 — IC50 (human, liver microsomes): > 30000 nM
C[C@@H](c1ccc2nccn2c1)n1nnc2ncc(-c3cnn(C)c3)nc21 — IC50 (human, liver microsomes; pH 7.4): 16000 nM
COc1ccn2c(Nc3ccccc3F)c(-c3ccncn3)nc2c1 — IC50: 1000 nM
Cc1cc2c(F)c(Oc3ncnn4cc(OC[C@@H](C)O)c(C)c34)ccc2[nH]1 — IC50 (fluorescence; 15 min): 3080 nM
NS(=O)(=O)NCCNc1nonc1C(=NO)Nc1ccc(F)c(Br)c1 — IC50: > 10000 nM
CCc1cc(/C(C)=N/OCc2ccc(C3CCCCC3)c(C(F)(F)F)c2)ccc1CN1CC(C(=O)O)C1 — IC50 (human, liver microsomes; 20 min): > 1100 nM
